Screening results as filed in PubChem BioAssay.
An excerpt weighted towards active compounds, which were near 2.1% of everything screened.
APJ antagonist: antagonists of human APJ apelin receptor; P35414; CHO-K1 APJ beta-arrestin complementation, luminescence; inhibition, % at 20 µM; hit rate 0.32% among 330,000; AID 2521;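 active = inhibition above about 40% at 20 µM, limit read from the data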;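 also: cells challenged with 10 nM apelin-13 agonist together with compound; plate controls were apelin-13 plus DMSO wells for no effect and DMSO wells lacking apelin-13 for full effect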
Target sequence (P35414 whole entry, looked up): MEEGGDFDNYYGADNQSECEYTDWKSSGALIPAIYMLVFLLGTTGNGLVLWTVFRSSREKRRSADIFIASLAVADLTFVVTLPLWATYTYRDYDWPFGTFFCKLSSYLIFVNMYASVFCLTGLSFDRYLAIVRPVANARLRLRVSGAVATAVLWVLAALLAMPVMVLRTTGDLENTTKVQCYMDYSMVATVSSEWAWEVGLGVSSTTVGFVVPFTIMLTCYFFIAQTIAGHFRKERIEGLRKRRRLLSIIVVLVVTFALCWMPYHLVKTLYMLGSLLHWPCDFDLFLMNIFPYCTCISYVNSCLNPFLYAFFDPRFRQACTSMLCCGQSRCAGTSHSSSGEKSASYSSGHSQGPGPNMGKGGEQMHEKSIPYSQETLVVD
CCR6 antagonist: antagonists of human CCR6 receptor | hit rate 0.49% among 340,000 | CHO-K1 CCR6 PathHunter beta-arrestin, luminescence, CCL20-stimulated | P51684 | inhibition, % at 20 µM | AID 493098;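 active = compounds whose inhibition of the agonist-driven luminescence signal at 20 µM reaches about 50%, limit read from the data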;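 also: cells stimulated with CCL20 at 14 nM final; plate controls were DMSO with CCL20 for no effect and DMSO without agonist for full effect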
m5-HT2A agonist: mouse HTR2A agonism via beta-arrestin recruitment | CHO-K1 mHTR2A beta-arrestin complementation, luminescence; percent of 30 µM serotonin response | hit rate 0.66% among 360,000 | activation, % at 7.6 µM | AID 624169;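 active = activation above a run cutoff, the mean activation of all tested compounds plus 3 SD, cut at about 14% in these data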;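 also: 0% = plate median of compound wells and 100% = 30 µM serotonin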
EBI2 antag: blocks human EBI2 receptor beta-arrestin signaling. EBI2 beta-arrestin recruitment, luminescence, 7a,25-OHC stimulated. inhibition, % at 5 µM. hit rate 0.81% among 360,000. AID 651636; in the data active = inhibition above about 38%;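 also: enzyme fragment complementation signal reports receptor beta-arrestin coupling in cells; 0% = agonist plus DMSO wells and 100% = wells without agonist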
APJ agonist: agonists of human APJ apelin receptor. P35414. activation, % at 20 µM. AID 2520. hit rate 0.11% among 330,000. CHO-K1 APJ PathHunter beta-arrestin, luminescence; 0% DMSO wells, 100% apelin;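 active = activation more than six SD over the plate average, tested at 20 µM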;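 also: 0% = DMSO alone and 100% = apelin-13 at 10 nM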
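Test system – PathHunter CHO-K1 APJ (AGTRL-1) beta-arrestin reporter cells · Input – 1000 cells/well · Compound – single test compound dose, 20 µM final, 1% DMSO · Times – compound stimulation 90 min at 25 °C, detection 60 min · Technique – beta-gal luminescence · Read-out basis – APJ–arrestin association signal · Control set – negative DMSO alone, positive Apelin-13 at 10 nM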
CXCR6 inh: CXCR6 (human) receptor inhibition; inhibition, % at 20 µM; hit rate 0.36% among 360,000; CHO-K1 PathHunter CXCR6 beta-arrestin, luminescence; in the data active = inhibition above about 34%, passing the limit was not always enough;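 also: antagonist mode with CXCL16 agonist at 10 nM final; 0% = 10 nM CXCL16 with DMSO and 100% = unstimulated wells without agonist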
MOR ag counter: counter-screen for mouse HTR2A agonists: human mu opioid receptor agonists; shares compounds with m5-HT2A agonist; U2OS OPRM1 beta-arrestin PathHunter, luminescence; DMSO 0%, DAMGO 9.3 µM 100%; activation, % at 9.3 µM; hit rate 5.3% among 2,300; AID 624380;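 active = mean activation above the mean of DMSO-only wells plus 3 SD, cut at about 0.5% in these data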
m5-HT2A ag conf: confirmation of mouse HTR2A serotonin receptor agonists. activation, % at 7.6 µM. hit rate 19% among 2,300. CHO-K1 PathHunter beta-arrestin recruitment, luminescence; DMSO 0%, 30 µM serotonin 100%. shares compounds with m5-HT2A agonist. AID 624381;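 active = mean activation across triplicates above the hit threshold derived in the original primary screen, cut at about 15% in these data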
* = called active by the depositor; x = no result given.

SMILES	APJ antagonist	CCR6 antagonist	m5-HT2A agonist	EBI2 antag	APJ agonist	CXCR6 inh	MOR ag counter	m5-HT2A ag conf
c1ccc(Nc2nc(Nc3ccccc3)nc(N3CCNCC3)n2)cc1	-20	-3	20*	2	2	-6	0	11
O=C(NCCCN1CCN(c2ccccc2F)CC1)C1CC(=O)N(C2CCCC2)C1 (stereo not given)	-8	-1	17*	-1	-1	-9	-1	39*
O=C(Nc1nc2ccccc2s1)c1ccc(F)cc1	-21	-2	53*	8	0	3	0	-3
COc1cc(C(=O)N2CCC(N3CCCCCC3)CC2)cc(OC)c1OC	-31	19	15*	9	-3	1	0	7
Cc1cc(NC(=O)C2CCN(S(=O)(=O)c3c(C)noc3C)CC2)ccc1Br	2	13	-8	-1	8	-6	x	x
N#CC1(Cc2ccccc2Cl)c2ccccc2C=CN1C(=O)c1ccccc1 (stereo not given)	26	9	19*	21	-4	-4	0	-4
Cc1c(NC(=O)CN2C(=O)c3ccc([N+](=O)[O-])cc3C2=O)c(=O)n(-c2ccccc2)n1C	5	-8	17*	-2	-3	7	-1	-3
CCCN1C[C@H](CSC)C[C@@H]2c3cccc4[nH]cc(c34)C[C@H]21	30	17	113*	6	-3	5	0	160*
NC(=O)C1(NC(=O)[C@@H]2CC3(CC(c4cccc(NC(=O)[C@@H]5CCC(=O)N5)c4)=NO3)CN2C(=O)Cc2ccc(C(F)(F)F)cc2)CC1 (stereo not given in full)	1	0	20*	-8	5	3	-1	-2
O=S(=O)(N/N=C/c1ccc(N2CCOCC2)cc1)c1ccc(Br)cc1	1	-3	-6	-18	1	10	x	x
O=C(NCCCO)C(=O)NCC1OCCCN1S(=O)(=O)c1cccs1 (stereo not given)	13	10	16*	2	-5	-9	0.9*	-1
COc1ccc(C(=O)N2CCN(c3ccccc3OC)CC2)cc1	2	2	9	12	-3	2	x	x
Cc1cc(CNC(=O)COc2ccccc2)c2ccccc2n1	x	7	16*	0	x	4	0	-4
CCOC(=O)c1ccc(NC(=O)COc2ccc(-n3cnnn3)cc2)cc1	-20	-14	17*	-4	0	-1	0	15*
Cc1ccc2[nH]c(-c3ccccc3)c(CN3CCCC3)c(=O)c2c1	-30	-9	20*	-5	6	-8	0	11
CC(CN1CCCCC1)OC(=O)/C=C/c1ccccc1 (stereo not given)	-14	3	17*	1	-5	-10	-1	1
Cc1cccc(NC(=O)C2CC(=O)OC23CCCCC3)c1 (stereo not given)	6	5	-3	4	-2	-3	x	x
O=C(CN1C(=O)C2C3C=CC(C3)C2C1=O)OCC(=O)c1ccc([N+](=O)[O-])cc1 (stereo not given)	-20	1	7	-17	0	-9	x	x
Cc1csc(NC(=O)CSc2nnc(-c3ccoc3C)o2)n1	-1	-7	3	-1	-27	2	x	x
COc1ccc(-c2cc(C(=O)N3CCN(c4ccccc4)CC3)no2)cc1	-3	7	4	33	0	0	x	x
COc1ccc(CN2CCN(c3ncccn3)CC2)c(C)c1C	0	17	34*	5	-1	12	0	130*
CC(=O)NCCNC(=O)C1(C)Cc2c(-c3ccc(C(N)=O)cc3)ccnc2O1 (stereo not given)	x	x	24*	-11	x	4	-1	-1
N=c1n(Cc2ccccc2)c2ccccc2n1CC(O)COc1ccccc1 (stereo not given)	0	20	-4	10	0	-5	x	x
CCN1CCN(Cc2nnc(-c3ccc(C)cc3)o2)CC1	0	-11	17*	13	-5	-1	-1	-4
CC(C)(C)c1ccc(C(=O)Nc2ccc3c(c2)C(=O)NC3=O)cc1	-79	-1	16*	2	-2	0	0	-3
SMILES	APJ antagonist	CCR6 antagonist	m5-HT2A agonist	EBI2 antag	APJ agonist	CXCR6 inh	MOR ag counter	m5-HT2A ag conf
Cc1cccc(NS(=O)(=O)c2ccc(C(=O)N3CCN(c4ccccc4O)CC3)cc2)c1C	-48	-12	16*	-22	8	-13	0.5*	5
Cc1cc(OCC(=O)NCCCN2CCOCC2)c2c(C)cc(=O)oc2c1	3	6	0	-10	1	-5	x	x
C[C@@H]1CN([C@H](C)CO)S(=O)(=O)c2ccc(C#Cc3ccccc3F)cc2O[C@H]1CN(C)C(=O)c1ccc2c(c1)OCO2	x	x	20*	-36	x	8	0	32*
O=C(C1CCCCC1)N1CCC(c2nc3c(nnn3Cc3c(F)cccc3Cl)c(=O)[nH]2)CC1	-12	13	2	5	-4	-8	x	x
COc1ccc(S(=O)(=O)N[C@@H](Cc2ccccc2)C(=O)N2CC[C@@]3(O)CCCC[C@H]3C2)cc1	8	14	1	-9	3	1	x	x
COc1ccccc1NC(=S)N(CCc1c(C)[nH]c2ccccc12)Cc1cccs1	16	4	16*	7	-1	6	-1	-5
CC(C)Cc1cc(C(=O)Nc2sc3c(c2C#N)CCC3)no1	17	8	17*	-2	-1	13	0	4
CC(C)n1cc(C(=O)c2cc(Br)ccc2O)cc(C#N)c1=O	-7	10	-1	-1	1	-7	x	x
O=C(Nc1ccccn1)[C@@H]1CCC(=O)N1C(=O)OCc1ccccc1	-14	2	18*	0	-3	-1	0	-3
COc1ccc(C(CNC(=O)c2ccccc2C)N2CCCC2)cc1 (stereo not given)	-5	9	31*	-11	-6	6	-1	-1
CC(C)CNC(=O)c1cc([N+](=O)[O-])ccc1N1CCCCC1	3	41	3	21	-3	2	x	x
COc1ccc(NC(=S)Nc2ccc(F)cc2)cc1	13	6	-2	17	-2	7	x	x
C=C(C)C1CC=C(CN2CCC(C(=O)OCC)CC2)CC1 (stereo not given)	3	15	18*	-9	-7	0	0	26*
